In the library only some 3% were active in any assay of this set; here they are far more common.
CASP6 VEID inh – blocks human caspase-6 cleavage activity; P55212; purified caspase-6, Z-VEID-R110 cleavage fluorescence; inhibition, % at 12.5 µM; 0.53% of 350,000 active; AID 686996;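 active = mean inhibition across replicates at least about 35%, with every replicate also reaching that limit, limit read from the data; inconclusive = only one of the two criteria met; inactive = neither criterion met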;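 note: 0% = median of neutral control wells and 100% = no fluorescence left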
Target sequence (P55212 24-179 limits assumed): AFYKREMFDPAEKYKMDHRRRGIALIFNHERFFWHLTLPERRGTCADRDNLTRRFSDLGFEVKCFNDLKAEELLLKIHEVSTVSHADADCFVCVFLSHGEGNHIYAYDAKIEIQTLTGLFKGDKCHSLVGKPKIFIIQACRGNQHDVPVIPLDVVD
Target sequence (P55212 194-293 limits assumed): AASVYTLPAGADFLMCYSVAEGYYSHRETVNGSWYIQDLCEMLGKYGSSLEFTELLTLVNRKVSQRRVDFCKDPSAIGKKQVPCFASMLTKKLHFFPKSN
XiGFP reactiv – reactivates the inactive X chromosome in mouse fibroblasts | AID 743238 | 0.055% of 360,000 active | activation, % at 7.58 µM | XiGFP mouse fibroblasts, % GFP-positive cells imaging, 3 d; cells co-treated with 5-aza-dC sensitizer; scaled so ellipticine positive control = 100%;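 active = mean normalized replicate activation at least 10% and every replicate at or above 10%; inconclusive = only one of the two criteria met; inactive = mean below 10% and not all replicates reach 10%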;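 note: 0% = median of on-plate neutral control wells and 100% = ellipticine 6 µM median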
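Assay system – SV40-immortalized XiGFP fibroblast cells, line 68-5-11 · Buffer or medium – DMEM supplemented with 5-aza-dC as sensitizing agent · Dosing – one concentration, pinned · Benchmarks – positive control ellipticine, 6 µM final · Times – 3 days compound exposure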
Wnt act – Wnt/beta-catenin pathway activation. activation, % at 9.35 µM. Wnt/beta-catenin reporter cell assay, activator, plate reader. AID 743398. 1.2% of 300,000 active; in the data active = activation above about 30%, passing the limit was not always enough; inconclusive = no clear call, values can overlap the other calls;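 note: 0% = neutral control wells and 100% = positive control wells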
NSD2 HMT inh – inhibitors of human histone methyltransferase NSD2; O96028; NSD2 peptide methylation, AlphaScreen, 120 min; inhibition, % at 12.5 µM; 0.54% of 310,000 active; AID 743445; in the data active = inhibition above about 50%
esBAF inh – blocks esBAF chromatin remodeling in mouse ES cells; reporter increase, % at 12.5 µM; Bmi1-luciferase knock-in reporter, 24 h; 100% = twice the neutral-well signal; 2% of 350,000 active; in the data active = activation above about 40%; inconclusive = no clear call, values can overlap the other calls;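 note: 0% = median of the plate's neutral control wells and 100% = double that signal; a rise in the Bmi1 reporter signal indicates esBAF inhibition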
MITF TRPM1 HTS – activators of MITF-driven TRPM1 promoter activity in SK-MEL-5 cells | SK-MEL-5 TRPM1-promoter luciferase, 24 h; % of positive control, neutral wells = 0 | AID 588334 | 0.75% of 300,000 active | activation, % at 12.5 µM;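 active = mean activation of at least 80% with every replicate also reaching 80%; inconclusive = mean reaches 80% but some replicate falls short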;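 note: 0% = neutral control wells and 100% = parthenolide positive control wells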
An asterisk follows results filed as active; ? = inconclusive; . = not tested or not shown.

SMILES	CASP6 VEID inh	XiGFP reactiv	Wnt act	NSD2 HMT inh	esBAF inh	MITF TRPM1 HTS
Cc1cc(NC(=O)CSc2nc3c(c(=O)n2Cc2ccccc2)SC(C)C3)no1 (stereo not drawn)	1.0	0.3	2.7	.	46.3*	21.0
CCN(Cc1ccccc1)c1ccc(/C=C(\C#N)c2ccccn2)cc1	.	0.9	96.2*	1.7	77.2*	121.2*
Cn1cnc2cc(NCc3ccccc3Cl)ccc21	1.2	0.0	13.9	2.3	51.0*	?
CCOC(=O)C1CCCN(C(=O)c2cc3cc4ccc(OC)cc4nc3o2)C1 (stereo not drawn)	.	.	.	17.1	-7.3	7.6
Nc1nc(CSc2ccccn2)nc(Nc2ccccc2)n1	.	.	43.3*	.	52.4*	151.7*
CCCC(=O)N1CCC2(CC1)CN(C(=O)CN1CCOCC1)[C@@H](CO)c1c2c2ccc(OC)cc2n1C	.	0.4	.	.	.	.
CS(=O)(=O)c1ccc2nc(NC(=O)c3ccccc3)sc2c1	-2.0	0.0	0.3	.	15.9	.
C=CCN(CC(=O)Nc1cccnc1)S(=O)(=O)c1ccc(Cl)cc1	-2.1	0.0	37.1*	6.8	3.6	-3.4
N#Cc1c(SCC(=O)Nc2nccs2)sc2c(O)cc(=O)[nH]c12	81.9*	0.5	4.0	31.7	31.2	0.2
O=C(/C=C/c1ccccc1)c1ccccc1	.	1.7	13.7	.	22.5	22.2
CC(=O)NCCc1ccc(C(=O)COC(=O)c2cc(C)oc2C)cc1	-0.3	0.2	37.4*	0.9	8.4	17.2
Cc1ccc(N2Cc3ccccc3C2=O)cc1	0.4	0.0	11.6	0.6	-20.9	2.6
Cc1ccc(C(=O)Nc2ccc(C(=O)/C=C/c3cccs3)cc2)cc1	.	.	8.7	0.5	69.3*	.
CCCCSc1nc(C(=O)O)cc(=O)[nH]1	-5.6	-0.2	38.4*	-3.1	-0.8	-8.4
CC(C)NC(=O)Nc1cccc2c1O[C@@H](CN(C)Cc1ccc3c(c1)OCO3)[C@H](C)CN([C@H](C)CO)C2=O	-1.4	0.1	.	.	.	.
O=c1cc(-c2cccc(F)c2)oc2ccccc12	-4.0	0.0	-1.4	-2.7	51.2*	30.4
CCC(=O)N[C@@H]1CC[C@H](CCn2cc(C3CC3)nn2)O[C@H]1CO	2.1	-0.1	.	.	-3.1	.
C[C@H]1CN([C@@H](C)CO)C(=O)c2cc(NS(=O)(=O)c3ccccc3)ccc2O[C@@H]1CN(C)C(=O)Nc1ccc(C(F)(F)F)cc1	.	-0.1	.	.	2.1	.
CN(C)S(=O)(=O)Oc1cccc(C(=O)Nc2ccc(Cl)c(Cl)c2)c1	.	.	.	.	72.2*	32.7
CC(=O)Nc1nc2ccc(Br)cc2s1	.	.	.	-0.9	62.2*	24.0
O=c1[nH]c2ccccc2c2ccccc12	.	0.0	-7.8	0.0	.	-3.5
COc1ccc(-c2cc(-c3cc(F)ccc3O)[nH]n2)cc1OC	2.0	.	27.2	0.2	?	100.2*
O=c1[nH]c(-c2ccncc2)nc2ccccc12	.	.	-8.0	2.8	1.3	-11.5
O=C(O)c1cccc(-c2noc(-c3cccc(Cl)c3)n2)c1	6.4	0.0	36.7*	.	-82.2	-91.2
Cc1ccc(S(=O)(=O)N(C)C[C@H]2Oc3c(NC(=O)C4CC4)cccc3C(=O)N([C@H](C)CO)C[C@@H]2C)cc1	0.5	-1.4	.	.	-3.6	.
SMILES	CASP6 VEID inh	XiGFP reactiv	Wnt act	NSD2 HMT inh	esBAF inh	MITF TRPM1 HTS
COc1ccccc1OCc1cc(C(=O)N(C)CCC2CCOCC2)no1	1.9	0.1	40.1*	-1.3	54.1*	.
O=C(Nc1ccc(OC(F)(F)F)cc1)c1n[nH]c(Cn2cncn2)n1	.	.	81.1*	-0.9	6.7	.
N/C(=N\OC(=O)CC1CCCCC1)c1ccncc1	.	0.3	1.4	0.3	.	9.3
Cc1noc(C)c1NC(=O)N(C)C[C@H]1Oc2c(NS(C)(=O)=O)cccc2C(=O)N([C@@H](C)CO)C[C@H]1C	-1.6	0.2	.	.	-3.1	.
CC(=O)OCCNc1cc(Sc2nc3ccccc3[nH]2)c2nonc2c1[N+](=O)[O-]	.	17.0*	-5.4	1.2	-5.8	-80.1
O=C(Nc1ccccn1)c1ccc(Br)s1	-3.9	0.1	-0.1	1.2	47.9*	.
